Measles CPE: protection of cells from measles virus; Measles virus-infected cells, CPE protection, absorbance; protection (pct of control), % at 4 µM; actives 1.5% (n = 140,000); in the data active = protection mostly above about 24%, no sharp cut-off; inactive = mostly below about 26%
BB579 growth dn: yeast BB579 growth reduction in restrictive medium; actives 0.51% (n = 140,000); S. cerevisiae BB579 growth, OD615, 48 h; inhibition, % at 10 µM;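 active = inhibition above a set limit, 3 SD over the mean compound inhibition, cut at about 44% in these data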
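System: Saccharomyces cerevisiae DeaD strain BB579, replicative lifespan model yeast | Buffer or medium: Restrictive glucose-based CSMM-D medium | Times: 4 h preincubation and 48 h exposure at 30 °C | Detection: OD615 turbidity measurement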
Yeast life ext: yeast lifespan extension; S. cerevisiae growth with nicotinamide, OD615; deaD strain in restrictive glucose medium; inhibition of the nicotinamide effect, % at 10 µM; actives 0.68% (n = 130,000); AID 775;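 active = inhibition above a set limit, placed 3 SD over the median of all compounds, cut at about 26% in these data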
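System: Modified budding yeast, DeaD strain | Buffer or medium: Restrictive glucose medium | Also added: 1.5 mM nicotinamide | Doses: 10 µM single point, 0.25% DMSO | Schedule: 48 h compound exposure at 30 °C, humidified | Detection: Absorbance at 615 nm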
RAM network inh: yeast RAM network inhibition | S. cerevisiae dse1pr::URA3 reporter, 5-FOA growth OD615, 2 d; analog-sensitive cbk1-as2 kinase mutant strain | inhibition, % at 50 µM | actives 1.8% (n = 190,000) | AID 868;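 active = inhibition above a set limit, 3 SD over mean compound inhibition, cut at about 8.4% in these data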;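 note: inhibition rescues growth on 5-FOA so higher OD means more RAM inhibition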
RAM efflux-def: RAM network inhibitors in efflux-deficient yeast; S. cerevisiae efflux-deficient reporter strain, 5-FOA growth OD615, 2 days; max inhibition, %; shares compounds with RAM network inh; 1,200 tested, under 10 active; AID 1305; call rule not given here
Of the large screens only hits and unclear results are named; the others gave an inactive call (follow-up assays come after a bar, where shown). Compounds with a hit are over-represented: about 3.8% of the library has one in this group of screens.

O=C(c1ccc(-n2c(SCc3cc(F)ccc3F)nc3ccccc3c2=O)cc1)N1CCOCC1	none
CCSC1=N/C(=C/c2ccsc2)C(=O)N1c1ccccc1	RAM network inh 11.9 | RAM efflux-def inactive
CC(NC(=O)COC(=O)/C(=C/c1cccs1)c1cccs1)c1ccccc1 (stereo not drawn)	RAM network inh 13.6 | RAM efflux-def inactive
C/C(=N\OC(=O)c1ccc(OC(C)C)cc1)c1ccc(C)c(C)c1	RAM network inh 12 | RAM efflux-def inactive
COc1cccc(O[C@@H]2O[C@@H]3COC(C)(C)O[C@H]3[C@H](O)[C@H]2NC(C)=O)c1	none (no result: Yeast life ext)
Cc1ccccc1Oc1ccc(-c2nc(N)nc(N)n2)cc1	RAM network inh 12 | RAM efflux-def inactive
c1ccc2cc(Sc3ncnc4c3oc3ccccc34)ccc2c1	RAM network inh 13 | RAM efflux-def inactive
CCCCNC(=S)N(C)/N=C/c1ccc(OCc2ccc(C(=O)OC)cc2)c(OC)c1	RAM network inh 13.6 | RAM efflux-def inactive
CC(/C=C/c1ccco1)=N/NC(=O)Cc1cccs1	none
COc1ccc(-c2c/c(=N\c3nc(-c4ccccc4)c(C)s3)c3ccccc3o2)cc1O	RAM network inh 11 | RAM efflux-def inactive
O=C(OC(C(=O)Nc1cccc(C(F)(F)F)c1)c1ccccc1)C1CCCCC1 (stereo not drawn)	RAM network inh 14 | RAM efflux-def inactive
O=C(C1=C[C@H](c2csc3ccccc23)C[C@H](OCc2ccc(CO)cc2)O1)N1CCOCC1	RAM network inh 14 (no result: Measles CPE, BB579 growth dn, Yeast life ext) | RAM efflux-def inactive
Clc1cccc(Cl)c1CSc1cc2c(nn1)-c1ccccc1CC2	none
O=C(NCc1ccco1)C1(c2ccccc2)CCCC1	none
CCCOC(=O)c1ccc(NC(=O)c2c(Cl)ccc(Cl)c2OC)cc1	RAM network inh 12.2 | RAM efflux-def inactive
CC(/C=C1\SC(=S)N(C(C(=O)O)C(C)C)C1=O)=C\c1ccccc1 (stereo not drawn)	RAM network inh 18 (no result: Measles CPE, BB579 growth dn, Yeast life ext) | RAM efflux-def inactive
O=C(NCCSCc1ccccc1)c1ccc(C2SCC(=O)N2Cc2ccccc2)cc1 (stereo not drawn)	RAM network inh 12.1 | RAM efflux-def inactive
COc1cccc(CSc2nc3sc(C)c(C)c3c(=O)n2Cc2ccco2)c1	RAM network inh 15.6 | RAM efflux-def inactive
COc1cc(C(C(=O)NC2CCCCC2)N(CCN2CCOCC2)C(=O)C2COc3ccccc3O2)cc(OC)c1OC (stereo not drawn)	none (no result: Measles CPE, BB579 growth dn, Yeast life ext)
Cc1ccc(NC(=O)COC(=O)CCC(=O)c2ccc(C(C)(C)C)cc2)c([N+](=O)[O-])c1	RAM network inh 14 | RAM efflux-def inactive
[2H]c1c([2H])c([2H])c(-c2nc(N3CCCCCC3)sc2C(=O)c2ccccc2)c([2H])c1[2H]	RAM network inh 13 | RAM efflux-def inactive
CSCSC1=C(C#N)C(c2ccc(Cl)cc2)C(C(C)=O)=C(C)N1 (stereo not drawn)	RAM network inh 15 | RAM efflux-def inactive
O=S(=O)(c1ccc(F)cc1)n1ccc(-c2cccc(OCc3ccc(Cl)cc3Cl)c2)n1	RAM network inh 11.5 | RAM efflux-def inactive
CC/C(=N\OC(=O)c1ccc(OC(C)C)cc1)c1ccc(C)cc1	none
CC(=O)Nc1nc(SCC(=O)Nc2nnc(C)s2)[nH]c(=O)c1NC(=O)c1cccs1	none (no result: Measles CPE, BB579 growth dn, Yeast life ext)
O=C1C=C(O)C(n2cncn2)C(c2cc(F)ccc2F)C1 (stereo not drawn)	none (no result: Measles CPE, BB579 growth dn, Yeast life ext)
N#Cc1c(N)nc2c(c1-c1ccccc1)CCC2	none (no result: Measles CPE, BB579 growth dn, Yeast life ext)
Cc1[nH]c2ccccc2c1-c1nc(-c2ccc(Cl)cc2)nnc1-c1ccccc1	none (no result: Measles CPE, BB579 growth dn, Yeast life ext)
CCn1c(=NC(=O)c2cccc(N3C(=O)CCC3=O)c2)sc2c(OC)ccc(OC)c21	RAM network inh 11 (no result: Measles CPE, BB579 growth dn, Yeast life ext) | RAM efflux-def inactive
COc1ccc(C2=NN(C(C#N)c3ccc(OC)cc3)C(c3ccccc3)C2)cc1 (stereo not drawn)	RAM network inh 14 | RAM efflux-def inactive
S=c1[nH]nc(-c2ccc(Cl)cc2)n1CCCN1CCOCC1	none (no result: Measles CPE, BB579 growth dn, Yeast life ext)
O=S(=O)(NCCSCc1ccc(Cl)cc1Cl)c1ccc2c(c1)OCCO2	RAM network inh 12 | RAM efflux-def inactive
CCOC(=O)CNC(=S)n1ncnc1N	none (no result: Measles CPE, BB579 growth dn, Yeast life ext)
COc1cc(CC(NC(C)=O)C(=O)NC2CCN(c3c(Cc4ccccc4)c(C)nc4ncnn34)CC2)cc(OC)c1 (stereo not drawn)	RAM network inh 14.0 | RAM efflux-def inactive
COc1ccccc1NS(=O)(=O)c1ccc2oc(SCc3ccc(F)cc3)nc2c1	RAM network inh 14 | RAM efflux-def inactive
O=C(N=Nc1c(O)n(C2OC(=O)c3ccccc32)c2ccccc12)c1ccc(O)cc1 (stereo not drawn)	RAM network inh 12 | RAM efflux-def inactive
CCOc1ccc(CNC(=O)CCc2cn(Cc3ccccc3)c3ccccc23)cc1	RAM network inh 13 | RAM efflux-def inactive
CC(C)(C)OC(=O)CC[C@@H](C(=O)N1CCN(C(=O)OC(C)(C)C)CC1)n1cc(C(CO)NC(=O)OC(C)(C)C)nn1 (stereo partly drawn)	none (no result: Measles CPE, BB579 growth dn, Yeast life ext)
N#CC1=C(N)OC2=C(C(=O)CC(c3ccccc3)C2)C1c1cccnc1 (stereo not drawn)	none
C=CCOC(=O)C1=C[C@@H](c2csc3ccccc23)C[C@@H](OCc2ccc(CO)cc2)O1	RAM network inh 13.6 (no result: Measles CPE, BB579 growth dn, Yeast life ext) | RAM efflux-def inactive
CCCCCCCCNC(=O)CC(NS(=O)(=O)c1ccc(NC(C)=O)cc1)C(C)C (stereo not drawn)	RAM network inh 13 | RAM efflux-def inactive
COc1ccc(/C=C2\SC(=S)N(CC(=O)NCCO)C2=O)cc1	none (no result: Measles CPE, BB579 growth dn, Yeast life ext)
Cc1cccc(NC(=O)C2CCCN2C(=O)Oc2ccccc2)c1C (stereo not drawn)	RAM network inh 12.3 (no result: Yeast life ext) | RAM efflux-def inactive
CCCCSC1=N/C(=C/c2ccsc2)C(=O)N1c1ccccc1	RAM network inh 16.0 | RAM efflux-def inactive
COc1cccc(C(C2=C(O)CC(C)(C)CC2=O)C2C(=O)CC(C)(C)CC2=O)c1 (stereo not drawn)	none
C=CCC1(C#N)C(SC)=NC2=C(C(=O)CC(C)(C)C2)C1c1ccc(Br)cc1 (stereo not drawn)	none
O=C(Nc1ccccc1)C1=C[C@H](c2csc3ccccc23)C[C@H](OCc2ccc(CO)cc2)O1	none (no result: Measles CPE, BB579 growth dn, Yeast life ext)
CC(=O)Nc1ccc(S(=O)(=O)Nc2nc3ccccc3nc2N2CCCC2)cc1	none
CCN=C1S/C(=C\c2ccc(O)c(OCC)c2)C(=O)N1CC	none
CC(C)c1ccccc1NC(=O)COC(=O)CCN1C(=O)/C(=C\C=C\c2ccccc2)SC1=S	none
CCOC(=O)C1CCN(C(=O)CSCc2nc(-c3ccc(OCC)cc3)oc2C)CC1	none
COc1ccc(C(=O)/C=C/Nc2ccc(S(=O)(=O)Nc3onc(C)c3C)cc2)cc1	Measles CPE 42.6, RAM network inh 12.8 | RAM efflux-def inactive
CCOC(=O)C1CCN(C(=O)c2ccc(N(C)S(=O)(=O)c3ccc(OC)cc3)cc2)CC1	none (no result: Measles CPE, BB579 growth dn, Yeast life ext)
CCCCn1c(SCC(=O)Nc2ccccc2C(F)(F)F)nc2ccsc2c1=O	RAM network inh 11 | RAM efflux-def inactive
O=C(COC(=O)c1ccccc1Br)NCc1ccccc1	none
CC(OC(=O)CCCSc1nc2ccccc2s1)C(=O)NC(N)=O (stereo not drawn)	none (no result: Measles CPE, BB579 growth dn, Yeast life ext)
